# Measured values as given in paper PMC2191409 (The Journal of Experimental Medicine, 1994).
# Tested on: MZ2-MEL.61 cells (D-) expressing HLA-A1
# Test: Peptide sensitization assay
# Format: cell-based, human
# Details: CTL clone 20/38
# Outline: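 Target cells (MZ2-MEL.61, antigen-loss D− variant, HLA-A1+) were 51Cr-labelled for 1 h at 37°C and washed extensively. 1,000 cells/well were preincubated 30 min at 37°C with various concentrations of synthetic test peptide (>90% HPLC purity; stock in 0.02 M PBS). CTL 20/38 were then added in equal volume at E/T 10:1. Chromium release was read after 4 h at 37°C. D+ and D− MZ2-MEL cells without peptide served as reference.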
sequence,measurement,value
EVDPIGHVY [MAGE-6 derived peptide],Recognition by the anti-MZ2-D CTL clone,not recognized
